46 compounds from ChEMBL document CHEMBL4152213, “Synthesis and biological evaluation of 2,5-disubstituted furan derivatives as P-glycoprotein inhibitors for Doxorubicin resistance in MCF-7/ADR cell” (Eur J Med Chem, 2018) can be followed below.

For orientation: EC50 means the concentration needed to bring the measured effect to its halfway point.

Common to all, as to type: cell-based
A short description of data set [1]: Inhibition of P-gp in human MCF7/ADR cells assessed as cell viability after 48 hrs by MTT assay. The note with it: NCI/ADR-RES. In outline:
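MTT assay in MCF-7/ADR cells: cells incubated 48 h with or without compounds, then 5 mg/mL MTT added for 3–4 h at 37 °C, 5% CO2. Formazan dissolved in EtOH/DMSO (1:1), OD at 570 and 650 nm. Data are the mean of three independent determinations of triplicate samples.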

For data set [2], the species on record is Homo sapiens. Nature of the data set: Inhibition of P-gp in human MCF7/ADR cells assessed as increase in intracellular accumulation of doxorubicin at 20 uM after 2 days by fluorescence assay relative to doxorubicin alone. In outline:
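MCF-7/ADR cells exposed to compounds at 20 μM for 2 days, with Doxorubicin 50 μM added on the second day. Cells trypsinized, washed twice in ice-cold PBS pH 7.4, kept on ice under 1 h, then cellular Doxorubicin fluorescence measured by flow cytometry. Doxorubicin-only cells set as 100% and untreated autofluorescence as 0%. Expressed as fold accumulation; three independent determinations in triplicate.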

Data set [3] is filed under the species Homo sapiens. Nature of the data set: Inhibition of P-gp in human MCF7/ADR cells assessed as assessed as potentiation of doxorubicin-induced antiproliferative activity by measuring doxorubicin antiproliferative activity at 20 uM after 2 days by MTT assay. Details: scale not given: the % may be the effect or the level left. Put shortly: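 MCF-7/ADR cells plated at 10,000/well, then treated the next day. Compounds at 20 μM plus Doxorubicin 5 μM for 2 days, washed twice, then Doxorubicin alone for 1 day. Read-out by MTT: 0.5 mg/mL, 1 h at 37 °C, DMSO, absorbance 570/630 nm. Growth inhibition given as % of untreated control. Eight wells per treatment; three independent determinations in triplicate.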
In general terms: Formazan colour is commonly taken as a measure of viable cells.

Data set [4] relates to NCI/ADR-RES. Nature of the data set: Cytotoxicity against human MCF7/ADR cells at 100 uM after 24 to 48 hrs by MTT assay relative to control. In outline:
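MCF-7/ADR cells (RPMI 1640, 10% FBS, 37 °C, 5% CO2) exposed to compounds alone at 100 μM without Doxorubicin for 24 and 48 h. Viability by MTT: 5 mg/mL MTT, 3–4 h at 37 °C, formazan dissolved in EtOH/DMSO 1:1, OD at 570 and 650 nm. Cytotoxicity taken relative to untreated control.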

For the compound `O=C(c1ccc(-c2ccccc2)o1)N1CCCc2ccccc21`, the EC50 in data set [1] was found to be 10.9 µM.
As for `COc1ccc(-c2ccc(C(=O)N3CCc4ccccc4C3)o2)cc1`, in data set [1], the EC50 came to 5.48 µM.
Take `O=C(c1ccc(-c2ccc([N+](=O)[O-])cc2)o1)N1CCc2ccccc2C1`: in data set [1], the EC50 was determined as 12.5 µM.
On the same count and under the same terms, the result for `O=C(c1ccc(-c2ccc(Br)cc2)o1)N1CCCc2ccccc21` reads 9.21 µM; that for `O=C(c1ccc(-c2ccc(Br)cc2)o1)N1CCc2ccccc2C1`, 7.82 µM.
On the same count and under the same terms, as for `O=C(c1ccc(-c2ccc(F)cc2)o1)N1CCc2ccccc2C1`, the figure is 10.4 µM.
In the case of `COc1ccc(-c2ccc(C(=O)N3CCCc4ccccc43)o2)cc1`, in data set [1], the EC50 amounted to 6.82 µM.
For the compound `COc1ccc(-c2ccc(C(=O)N3CCc4cc(OC)c(OC)cc4C3)o2)cc1`, the EC50 in data set [1] turned out to be 0.89 µM. For the same compound, the fold change (FC) in data set [2] turned out to be 9.2. Further, the Activity in data set [3] is 97.8%; in data set [4], under 15%.
Take `O=C(c1ccc(-c2ccc(F)cc2F)o1)N1CCc2ccccc2C1`: the EC50 in data set [1] came to 12.7 µM.
Still for that read-out and setting: as for `O=C(c1ccc(-c2ccccc2[N+](=O)[O-])o1)N1CCCc2ccccc21`, the figure is 19.3 µM; as for `COc1cc2c(cc1OC)CN(C(=O)c1ccc(-c3ccccc3[N+](=O)[O-])o1)CC2`, 13.9 µM.
`COc1cc2c(cc1OC)CN(C(=O)c1ccc(-c3ccc(Cl)cc3)o1)CC2`: the EC50 in data set [1] amounted to 3.27 µM. Moreover, in data set [2], the fold change (FC) worked out at 6.8. Further, the Activity is 89.6% in data set [3] and under 15% in data set [4].
Consider `COc1cc2c(cc1OC)CN(C(=O)c1ccc(-c3ccccc3)o1)CC2`, for which the 50% effective concentration (EC50) in data set [1] turned out to be 6.72 µM.
The same measure, in the same setting: as for `O=C(c1ccc(-c2ccc([N+](=O)[O-])cc2)o1)N1CCCc2ccccc21`, the figure is 15.5 µM; as for `COc1cc2c(cc1OC)CN(C(=O)c1ccc(-c3ccc(F)cc3F)o1)CC2`, 10.4 µM.
In the case of `O=C(c1ccc(-c2ccc(F)cc2)o1)N1CCCc2ccccc21`, in data set [1], the half-maximal effective concentration (EC50) came to 13.2 µM.
Still for that read-out and setting: as for `O=C(c1ccc(-c2ccc(F)cc2F)o1)N1CCCc2ccccc21`, the figure is 17.3 µM; as for `O=C(c1ccc(-c2ccc(Cl)cc2)o1)N1CCc2ccccc2C1`, 6.73 µM.
Still for that read-out and setting: the result for `O=C(c1ccc(-c2c(F)cccc2F)o1)N1CCCc2ccccc21` reads 19.6 µM; that for `O=C(c1ccc(-c2cccc([N+](=O)[O-])c2)o1)N1CCCc2ccccc21`, 29.1 µM.
The same measure, in the same setting: the result for `O=C(c1ccc(-c2ccccc2)o1)N1CCc2ccccc2C1` reads 8.29 µM.
With `COc1cc2c(cc1OC)CN(C(=O)c1ccc(-c3cccc(F)c3)o1)CC2`, the EC50 in data set [1] was found to be 17.8 µM.
For the compound `COc1cc2c(cc1OC)CN(C(=O)c1ccc(-c3ccc(Br)cc3)o1)CC2`, the EC50 in data set [1] is 4.34 µM. In data set [2], the fold change (FC) came out at 5. The figures for the Activity in data set [3] and in data set [4] were 79.8% and under 15%, respectively.
Turning to `O=C(c1ccc(-c2ccccc2Cl)o1)N1CCCc2ccccc21`, in data set [1], the EC50 was 13.7 µM.
Still for that read-out and setting: the result for `Cc1ccc(-c2ccc(C(=O)N3CCCc4ccccc43)o2)cc1` reads 9.14 µM; that for `O=C(c1ccc(-c2cccc([N+](=O)[O-])c2)o1)N1CCc2ccccc2C1`, 20.4 µM; that for `COc1cc2c(cc1OC)CN(C(=O)c1ccc(-c3cccc(Cl)c3)o1)CC2`, 14.7 µM.
Still for that read-out and setting: as for `O=C(c1ccc(-c2ccccc2Cl)o1)N1CCc2ccccc2C1`, the figure is 10.2 µM.
On to `COc1ccc(CCN(C)CCCC(C#N)(c2ccc(OC)c(OC)c2)C(C)C)cc1OC` (configuration not stated) [VERAPAMIL], for which, in data set [1], the EC50 amounted to 20.5 µM. In data set [2], the fold change (FC) came to 3.6. Moreover, the Activity in data set [3] came to 52.5%.
In the case of `O=C(c1ccc(-c2ccccc2F)o1)N1CCCc2ccccc21`, in data set [1], the EC50 was 17.9 µM.
Regarding `O=C(c1ccc(-c2cccc(Cl)c2)o1)N1CCc2ccccc2C1`, the EC50 in data set [1] was determined as 18.2 µM.
The same measure, in the same setting: as for `O=C(c1ccc(-c2cccc(F)c2)o1)N1CCCc2ccccc21`, the figure is 27.4 µM; as for `Cc1ccc(-c2ccc(C(=O)N3CCc4ccccc4C3)o2)cc1`, 8.12 µM; as for `COc1cc2c(cc1OC)CN(C(=O)c1ccc(-c3ccc(C)cc3)o1)CC2`, 5.23 µM.
On the same count and under the same terms, as for `O=C(c1ccc(-c2cccc(Cl)c2)o1)N1CCCc2ccccc21`, the figure is 17.4 µM; as for `O=C(c1ccc(-c2ccc(Cl)cc2)o1)N1CCCc2ccccc21`, 8.28 µM; as for `O=C(c1ccc(-c2cccc(F)c2)o1)N1CCc2ccccc2C1`, 20.5 µM.
Regarding `COc1cc2c(cc1OC)CN(C(=O)c1ccc(-c3cccc([N+](=O)[O-])c3)o1)CC2`, the EC50 in data set [1] was 16.3 µM.
Same read-out and setting: as for `O=C(c1ccc(-c2ccccc2F)o1)N1CCc2ccccc2C1`, the figure is 14.8 µM; as for `COc1cc2c(cc1OC)CN(C(=O)c1ccc(-c3ccccc3F)o1)CC2`, 10.9 µM.
Still for that read-out and setting: the result for `COc1cc2c(cc1OC)CN(C(=O)c1ccc(-c3c(F)cccc3F)o1)CC2` reads 13 µM.
Still for that read-out and setting: the result for `COc1cc2c(cc1OC)CN(C(=O)c1ccc(-c3ccc(F)cc3)o1)CC2` reads 8.48 µM; that for `O=C(c1ccc(-c2ccccc2[N+](=O)[O-])o1)N1CCc2ccccc2C1`, 15.2 µM.
Consider `COc1cc2c(cc1OC)CN(C(=O)c1ccc(-c3ccc([N+](=O)[O-])cc3)o1)CC2`, for which the EC50 in data set [1] was 9.23 µM.
Still for that read-out and setting: the result for `O=C(c1ccc(-c2c(F)cccc2F)o1)N1CCc2ccccc2C1` reads 15.3 µM; that for `COc1cc2c(cc1OC)CN(C(=O)c1ccc(-c3ccccc3Cl)o1)CC2`, 8.18 µM.
